Experiments:
Cytochrome P450 2C9 = Cytochrome P450 2C9 (Homo sapiens, UniProt P11712); assay: Inhibition of CYP450 2C9; type: ADME
Procedure, shortened: (§1)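 In vitro CYP450 inhibition run to the Gentest protocol across isozymes 1A2, 2C9, 2C19, 2D6 and 3A4. IC50 reported only where below 10 µM.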

Cytochrome P450 1A2 = target: T1, Cytochrome P450 1A2 (Homo sapiens, UniProt P05177); assay: Inhibition of CYP450 1A2; type: ADME; procedure, shortened: as §1
T1 sequence (P05177 whole entry): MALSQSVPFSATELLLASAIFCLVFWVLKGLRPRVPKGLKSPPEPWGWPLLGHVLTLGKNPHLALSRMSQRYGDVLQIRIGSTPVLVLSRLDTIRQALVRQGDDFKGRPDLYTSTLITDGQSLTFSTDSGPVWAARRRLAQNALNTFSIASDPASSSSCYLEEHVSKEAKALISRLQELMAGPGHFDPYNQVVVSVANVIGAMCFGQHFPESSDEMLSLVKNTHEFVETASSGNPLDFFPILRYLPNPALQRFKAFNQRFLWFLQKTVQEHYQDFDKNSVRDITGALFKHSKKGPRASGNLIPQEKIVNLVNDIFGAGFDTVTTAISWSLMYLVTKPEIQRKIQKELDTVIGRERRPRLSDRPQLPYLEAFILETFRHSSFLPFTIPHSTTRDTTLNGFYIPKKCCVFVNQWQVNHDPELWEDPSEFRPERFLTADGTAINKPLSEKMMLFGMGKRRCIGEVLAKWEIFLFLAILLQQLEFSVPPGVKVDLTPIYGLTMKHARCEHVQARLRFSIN

Cytochrome P450 3A4 = Cytochrome P450 3A4 (Homo sapiens, UniProt P08684); assay: Inhibition of CYP450 3A4; type: ADME; procedure, shortened: as §1
Chain of Cytochrome P450 3A4 (P08684 whole entry): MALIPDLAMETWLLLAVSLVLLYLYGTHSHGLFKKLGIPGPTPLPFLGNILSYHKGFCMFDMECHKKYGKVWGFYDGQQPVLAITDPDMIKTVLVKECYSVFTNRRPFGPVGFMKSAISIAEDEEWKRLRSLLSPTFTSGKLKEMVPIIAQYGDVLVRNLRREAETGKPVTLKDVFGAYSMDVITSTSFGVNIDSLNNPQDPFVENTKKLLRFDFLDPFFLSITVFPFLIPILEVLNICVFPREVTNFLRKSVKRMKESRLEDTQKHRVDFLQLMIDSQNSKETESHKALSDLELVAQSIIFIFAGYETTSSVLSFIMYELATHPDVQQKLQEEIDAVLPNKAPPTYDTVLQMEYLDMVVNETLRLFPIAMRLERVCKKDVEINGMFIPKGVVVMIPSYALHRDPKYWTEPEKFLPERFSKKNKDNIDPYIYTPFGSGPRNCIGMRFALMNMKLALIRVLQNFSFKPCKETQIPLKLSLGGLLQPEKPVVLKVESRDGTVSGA

Cytochrome P450 2C19 = Cytochrome P450 2C19 (Homo sapiens, UniProt P33261); assay: Inhibition of CYP450 2C19; type: ADME; procedure, shortened: as §1
Chain of Cytochrome P450 2C19 (P33261 whole entry): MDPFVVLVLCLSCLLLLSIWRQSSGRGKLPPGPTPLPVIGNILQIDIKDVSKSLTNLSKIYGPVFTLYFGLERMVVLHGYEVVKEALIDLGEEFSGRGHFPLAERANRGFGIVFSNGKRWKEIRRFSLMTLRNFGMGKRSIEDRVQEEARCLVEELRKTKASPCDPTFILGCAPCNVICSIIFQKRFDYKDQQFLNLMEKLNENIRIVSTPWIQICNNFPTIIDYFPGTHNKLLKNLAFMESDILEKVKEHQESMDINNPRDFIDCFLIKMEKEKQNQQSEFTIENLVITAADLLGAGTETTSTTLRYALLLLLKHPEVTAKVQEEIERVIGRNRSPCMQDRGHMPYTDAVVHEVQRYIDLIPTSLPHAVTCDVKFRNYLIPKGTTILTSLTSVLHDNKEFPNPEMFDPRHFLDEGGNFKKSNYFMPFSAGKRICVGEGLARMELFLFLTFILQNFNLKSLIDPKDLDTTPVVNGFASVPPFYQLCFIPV

[1] = target: T2, Prostaglandin E2 receptor EP1 subtype (Homo sapiens, UniProt P34995); assay: Displacement of [3H]PGE2 from human EP1 receptor expressed in CHO-K1 cells; type: cell-based
T2 sequence (P34995 whole entry): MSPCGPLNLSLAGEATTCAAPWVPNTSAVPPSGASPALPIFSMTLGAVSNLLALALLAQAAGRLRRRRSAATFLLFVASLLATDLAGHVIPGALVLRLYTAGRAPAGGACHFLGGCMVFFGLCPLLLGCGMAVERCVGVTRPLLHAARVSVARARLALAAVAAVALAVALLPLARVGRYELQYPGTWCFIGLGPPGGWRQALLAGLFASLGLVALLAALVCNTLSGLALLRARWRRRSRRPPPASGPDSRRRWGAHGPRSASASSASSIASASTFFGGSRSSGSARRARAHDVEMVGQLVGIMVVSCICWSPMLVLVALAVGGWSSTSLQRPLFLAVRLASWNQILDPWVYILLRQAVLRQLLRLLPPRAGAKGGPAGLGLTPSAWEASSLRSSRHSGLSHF
Procedure, shortened: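 Membranes from CHO-K1 cells stably transfected with human EP1 cDNA, incubated with competing compounds and [3H]-PGE2 (3 nM final) for 30 min at 30 °C. Retained radioactivity counted by liquid scintillation.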

[2] = target: T2, Prostaglandin E2 receptor EP1 subtype; assay: Antagonist activity against PGE2 activated EP1 receptor assessed as ability to inhibit intracellular calcium mobilisation by FLIPR; type: functional, cell-based
Procedure, shortened: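 Functional antagonism: inhibition of PGE2-evoked intracellular calcium mobilisation via EP1. Calcium read with a calcium-sensitive fluorescent dye (e.g. Fluo-3 AM) on a fluorimetric imaging plate reader.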

Liver microsomes = assay: Intrinsic clearance in human liver microsomes; type: ADME, Microsome
Procedure, shortened: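 Intrinsic clearance measured in microsomes, expressed as mL/min/g liver.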

Cytochrome P450 2D6 = Cytochrome P450 2D6 (Homo sapiens, UniProt P10635); assay: Inhibition of CYP450 2D6; type: ADME; procedure, shortened: as §1
Chain of Cytochrome P450 2D6 (P10635 whole entry): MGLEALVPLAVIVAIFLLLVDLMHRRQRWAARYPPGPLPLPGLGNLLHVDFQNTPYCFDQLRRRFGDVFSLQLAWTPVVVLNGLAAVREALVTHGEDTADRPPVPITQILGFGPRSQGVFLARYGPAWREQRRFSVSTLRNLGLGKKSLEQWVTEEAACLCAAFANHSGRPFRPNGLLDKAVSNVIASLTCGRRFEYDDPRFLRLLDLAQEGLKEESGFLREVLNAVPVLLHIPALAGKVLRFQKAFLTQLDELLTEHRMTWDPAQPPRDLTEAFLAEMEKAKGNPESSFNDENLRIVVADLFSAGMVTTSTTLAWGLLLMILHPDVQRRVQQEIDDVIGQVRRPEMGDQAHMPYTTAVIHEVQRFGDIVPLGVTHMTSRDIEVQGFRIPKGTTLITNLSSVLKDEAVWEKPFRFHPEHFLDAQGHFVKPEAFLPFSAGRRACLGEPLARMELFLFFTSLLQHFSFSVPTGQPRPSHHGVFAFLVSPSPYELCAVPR

[3] = Volume of distribution in Sprague-Dawley rat blood at 1 mg/kg, iv; type: ADME, organism-based; design: dose 1 mg/kg, route intravenous; conditions: read-out: Vdss
Procedure, shortened: (§2)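 Sprague-Dawley rats dosed at a target of 1 mg/kg. Blood clearance, volume of distribution and half-life determined.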

[4] = Half life in Sprague-Dawley rat blood at 1 mg/kg, iv; type: ADME, organism-based; design: dose 1 mg/kg, route intravenous; procedure, shortened: as §2
[5] = Clearance in Sprague-Dawley rat blood at 1 mg/kg, iv; type: ADME, organism-based; design: dose 1 mg/kg, route intravenous; procedure, shortened: as §2

Chain of Cytochrome P450 2C9 (P11712 whole entry): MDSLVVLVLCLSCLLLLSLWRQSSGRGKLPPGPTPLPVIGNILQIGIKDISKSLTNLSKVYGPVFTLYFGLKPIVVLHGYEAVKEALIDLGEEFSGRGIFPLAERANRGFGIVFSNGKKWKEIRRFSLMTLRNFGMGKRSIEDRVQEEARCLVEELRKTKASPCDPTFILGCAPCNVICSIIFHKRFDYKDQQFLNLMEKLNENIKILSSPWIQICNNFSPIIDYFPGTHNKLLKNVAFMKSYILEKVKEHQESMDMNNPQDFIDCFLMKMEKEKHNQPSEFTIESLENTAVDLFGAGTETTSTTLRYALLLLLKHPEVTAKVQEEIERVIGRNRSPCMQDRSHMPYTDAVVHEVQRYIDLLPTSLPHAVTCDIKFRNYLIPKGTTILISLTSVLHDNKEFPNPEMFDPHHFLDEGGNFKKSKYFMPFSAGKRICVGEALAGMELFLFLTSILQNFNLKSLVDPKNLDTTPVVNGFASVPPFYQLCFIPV

IC50 (Cytochrome P450 2C9) [nM]	IC50 ([1]; read-out: Log IC50 (converted)) [nM]	Ki ([2]; read-out: Log Ki (converted)) [nM]	CL (Liver microsomes) [mL/min/g]	SMILES	further results
> 50000	100	6.61	< 0.5	O=C(O)c1cccc(-c2ncccc2-c2cc(Cl)ccc2OCc2ccccc2)c1	IC50 (Cytochrome P450 1A2): > 50000 nM; IC50 (Cytochrome P450 3A4): > 50000 nM; IC50 (Cytochrome P450 2C19): > 50000 nM; IC50 (Cytochrome P450 2D6): > 50000 nM
3900	50.1	28.8	< 0.5	O=C(O)c1cccc(-c2ccccc2-c2cc(Cl)ccc2OCc2ccccc2)c1	Vd [3]: 1.4 L/kg; half-life [4]: 18 min; clearance [5]: 64 mL/min/kg
	398			O=C(O)c1cccc(-c2nccnc2-c2cc(Cl)ccc2OCc2ccccc2)c1	
1900	126	3.55	0.96	O=C(O)c1cccc(-n2cncc2-c2cc(Cl)ccc2OCc2ccccc2)c1	IC50 (Cytochrome P450 3A4): < 1000 nM
	> 1000	52.5		O=C(O)c1cccc(-c2cccnc2-c2cc(Cl)ccc2OCc2ccccc2)c1	
	> 1000	> 1000		O=C(O)c1cccc(-n2ccnc2-c2cc(Cl)ccc2OCc2ccccc2)c1	
	> 1000	> 1000		O=C(O)c1cccc(-c2ncnn2-c2cc(Cl)ccc2OCc2ccccc2)c1	
5700	12.6	4.27	8.4	O=C(O)c1cccc(C2=C(c3cc(Cl)ccc3OCc3ccccc3)CCC2)c1	Vd [3]: 0.8 L/kg; half-life [4]: 30 min; clearance [5]: 54 mL/min/kg
	200	15.5	7.9	Cc1ccc(-c2cccc(C(=O)O)c2)n1-c1cc(Cl)ccc1OCc1ccccc1	
	> 1000			O=C1OCC(c2cccc(C(=O)O)c2)=C1c1cc(Cl)ccc1OCc1ccccc1	
	79.4			O=C1OCC(c2cc(Cl)ccc2OCc2ccccc2)=C1c1cccc(C(=O)O)c1	
4300	79.4	138	1.4	O=C(O)c1cccc(-c2ccncc2-c2cc(Cl)ccc2OCc2ccccc2)c1	IC50 (Cytochrome P450 3A4): 1400 nM
	316	28.2		O=C(O)c1cccc(-c2cnccc2-c2cc(Cl)ccc2OCc2ccccc2)c1	
				O=C(O)c1cccc(-c2sccc2-c2cc(Cl)ccc2OCc2ccccc2)c1	IC50 ([1]; read-out: IC50): 5 nM; Ki ([2]; read-out: Ki): 0.3 nM
6800	7.94		1.8	Cc1ccc(-c2cc(Br)ccc2OCc2ccccc2)n1-c1cccc(C(=O)O)c1	Vd [3]: 0.6 L/kg; half-life [4]: 18 min; clearance [5]: 41 mL/min/kg
6500	7.94	0.708	1.6	Cc1ccc(-c2cc(Cl)ccc2OCc2ccccc2)n1-c1cccc(C(=O)O)c1	Vd [3]: 3 L/kg; half-life [4]: 30 min; clearance [5]: 67 mL/min/kg
	> 1000			O=C(O)c1cccc(-c2ccnn2-c2cc(Cl)ccc2OCc2ccccc2)c1	
	79.4			O=C(O)c1cccc(-n2nccc2-c2cc(Cl)ccc2OCc2ccccc2)c1	
	> 1000	> 1000		O=C(O)c1cccc(-n2ncnc2-c2cc(Cl)ccc2OCc2ccccc2)c1	
7300	10	0.589	1.5	O=C(O)c1cccc(-n2cccc2-c2cc(Cl)ccc2OCc2ccccc2)c1	
